# Laboratory results from ChEMBL document CHEMBL5143722, “Antimicrobial Peptides against Multidrug-Resistant Pseudomonas aeruginosa Biofilm from Cystic Fibrosis Patients” (J Med Chem, 2022).
# Calls of active or inactive are those of the source. The calls are words filed in the database; no cut-off is given here.
# Key:
# [1] = tested on: Pseudomonas aeruginosa; experiment: Antibiofilm activity against Pseudomonas aeruginosa clinical isolate 25 assessed as inhibition of biofilm formation at 1.56 uM incubated for 24 hrs by crystal violet staining based microtiter plate method; assay type: functional, organism-based
# How it was run: (§1)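 Washed overnight cultures in BM2 medium at 1 × 10^6 CFU/mL with 2-fold serial peptide dilutions in a U-bottom 96-well plate. Incubated 24 h at 37 °C without agitation. Unattached cells washed off, then 0.1% crystal violet stain read at 590 nm. No-bacteria blanks. Biomass expressed as % of untreated biofilm. At least three biological repeats.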
# [2] = tested on: Pseudomonas aeruginosa; experiment: Antibiofilm activity against Pseudomonas aeruginosa clinical isolate 29 assessed as inhibition of biofilm formation at 1.56 uM incubated for 24 hrs by crystal violet staining based microtiter plate method; assay type: functional, organism-based; how it was run: as §1
# [3] = tested on: Pseudomonas aeruginosa; experiment: Antibiofilm activity against Pseudomonas aeruginosa clinical isolate 40 assessed as inhibition of biofilm formation at 1.56 uM incubated for 24 hrs by crystal violet staining based microtiter plate method; assay type: functional, organism-based; how it was run: as §1
# [4] = tested on: Pseudomonas aeruginosa; experiment: Antibiofilm activity against Pseudomonas aeruginosa clinical isolate 52 assessed as inhibition of biofilm formation at 1.56 uM incubated for 24 hrs by crystal violet staining based microtiter plate method; assay type: functional, organism-based; how it was run: as §1
# [5] = tested on: Pseudomonas aeruginosa; experiment: Antibiofilm activity against Pseudomonas aeruginosa clinical isolate 53 assessed as inhibition of biofilm formation at 1.56 uM incubated for 24 hrs by crystal violet staining based microtiter plate method; assay type: functional, organism-based; how it was run: as §1
# [6] = tested on: Pseudomonas aeruginosa; experiment: Antibiofilm activity against Pseudomonas aeruginosa clinical isolate 71 assessed as inhibition of biofilm formation at 1.56 uM incubated for 24 hrs by crystal violet staining based microtiter plate method; assay type: functional, organism-based; how it was run: as §1
# [7] = tested on: Pseudomonas aeruginosa; experiment: Antibiofilm activity against Pseudomonas aeruginosa clinical isolate 99 assessed as inhibition of biofilm formation at 1.56 uM incubated for 24 hrs by crystal violet staining based microtiter plate method; assay type: functional, organism-based; how it was run: as §1
# [8] = tested on: Pseudomonas aeruginosa; experiment: Antibiofilm activity against Pseudomonas aeruginosa clinical isolate 172 assessed as inhibition of biofilm formation at 1.56 uM incubated for 24 hrs by crystal violet staining based microtiter plate method; assay type: functional, organism-based; how it was run: as §1
# [9] = tested on: Pseudomonas aeruginosa; experiment: Antibiofilm activity against Pseudomonas aeruginosa clinical isolate 238 assessed as inhibition of biofilm formation at 1.56 uM incubated for 24 hrs by crystal violet staining based microtiter plate method; assay type: functional, organism-based; how it was run: as §1
# [10] = tested on: Pseudomonas aeruginosa; experiment: Antibiofilm activity against Pseudomonas aeruginosa clinical isolate 251 assessed as inhibition of biofilm formation at 1.56 uM incubated for 24 hrs by crystal violet staining based microtiter plate method; assay type: functional, organism-based; how it was run: as §1
# [11] = tested on: Pseudomonas aeruginosa; experiment: Induction of biofilm degradation of Pseudomonas aeruginosa clinical isolate 59 at 1.56 uM incubated for 1 hr by crystal violet staining analysis; assay type: functional
# How it was run: (§2)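 Bacteria at 1 × 10^6 CFU/mL in BM2 grown static at 37 °C for 24 h to form biofilm. Wells rinsed of unattached cells, then exposed for 1 h to serial peptide dilutions (1.56–50 μM). Washed, stained with 0.1% crystal violet, A590 read. Biomass given as % of untreated biofilm; no-bacteria wells as blanks. At least three biological repeats.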
# [12] = tested on: Pseudomonas aeruginosa; experiment: Antibiofilm activity against Pseudomonas aeruginosa PAO1 in artificial sputum medium at 100 uM incubated for 24 hrs by resazurin staining based microtiter plate method; assay type: functional, organism-based
# How it was run: (§3)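 Washed overnight culture set to OD ~0.05 in BM2, diluted 1:100 into artificial sputum medium (pH 6.9) in 24-well plates. Grown 3 days aerobically at 37 °C with agitation. Peptides (12.5–100 μM) added for 24 h with agitation. Biofilm disrupted by cellulase for 1 h at 37 °C. Resazurin 0.02% for 1–2 h, fluorescence ex 530/em 590 nm; viability as % of untreated wells.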
# [13] = tested on: Pseudomonas aeruginosa; experiment: Antibiofilm activity against Pseudomonas aeruginosa clinical isolate 24 in artificial sputum medium at 100 uM incubated for 24 hrs by resazurin staining based microtiter plate method; assay type: functional, organism-based; how it was run: as §3
# [14] = tested on: Pseudomonas aeruginosa; experiment: Antibiofilm activity against Pseudomonas aeruginosa clinical isolate 46 in artificial sputum medium at 100 uM incubated for 24 hrs by resazurin staining based microtiter plate method; assay type: functional, organism-based; how it was run: as §3
# [15] = tested on: Pseudomonas aeruginosa; experiment: Antibiofilm activity against Pseudomonas aeruginosa clinical isolate 24 in artificial sputum medium at 50 uM incubated for 24 hrs by resazurin staining based microtiter plate method; assay type: functional, organism-based; how it was run: as §3
# [16] = tested on: Pseudomonas aeruginosa; experiment: Antibiofilm activity against Pseudomonas aeruginosa PAO1 in artificial sputum medium at 50 uM incubated for 24 hrs by resazurin staining based microtiter plate method; assay type: functional, organism-based; how it was run: as §3
# [17] = tested on: Pseudomonas aeruginosa; experiment: Bactericidal activity against Pseudomonas aeruginosa clinical isolate 46 derived from cystic fibrosis patient sputum assessed as killing rate at 10 uM measured after 1 hr by time-kill assay relative to control; assay type: functional
# How it was run: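 Pooled CF patient sputum diluted 10-fold in 10 mM phosphate buffer (pH 7.0), centrifuged and 0.22 μm filtered. Bacteria at 10^6 CFU/mL in 10% sputum supernatant with 10 μM peptide for 1 h at 37 °C. Diluted and plated on LB agar; colonies counted against untreated plates.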
# [18] = tested on: Pseudomonas aeruginosa; experiment: Induction of biofilm degradation of Pseudomonas aeruginosa clinical isolate 24 derived from cystic fibrosis patient sputum at 1.56 to 50 uM by crystal violet based staining analysis; assay type: functional; conditions: dose 1.56-50 µM
# How it was run: (§4)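 Biofilm grown from 1 × 10^6 CFU/mL in pooled CF patient sputum diluted 10-fold with BM2, static, 37 °C, 24 h. Unattached cells rinsed off, then serial peptide dilutions (1.56–50 μM) applied for 1 h. Washed and stained with 0.1% crystal violet, read at 590 nm. Reported as % of untreated biomass, with no-bacteria blanks.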
# [19] = tested on: Pseudomonas aeruginosa; experiment: Induction of biofilm degradation of Pseudomonas aeruginosa clinical isolate 46 derived from cystic fibrosis patient sputum at 1.56 to 50 uM by crystal violet based staining analysis; assay type: functional; conditions: dose 1.56-50 µM; how it was run: as §4
# [20] = tested on: Pseudomonas aeruginosa; experiment: Induction of biofilm degradation of Pseudomonas aeruginosa clinical isolate 25 at sub MIC concentration incubated for 1 hr by crystal violet staining analysis; assay type: functional; how it was run: as §2
# [21] = tested on: Pseudomonas aeruginosa; experiment: Induction of biofilm degradation of Pseudomonas aeruginosa clinical isolate 29 at sub MIC concentration incubated for 1 hr by crystal violet staining analysis; assay type: functional; how it was run: as §2
# [22] = tested on: Pseudomonas aeruginosa; experiment: Induction of biofilm degradation of Pseudomonas aeruginosa clinical isolate 46 at sub MIC concentration incubated for 1 hr by crystal violet staining analysis; assay type: functional; how it was run: as §2
# [23] = tested on: Pseudomonas aeruginosa; experiment: Induction of biofilm degradation of Pseudomonas aeruginosa clinical isolate 52 at sub MIC concentration incubated for 1 hr by crystal violet staining analysis; assay type: functional; how it was run: as §2
# [24] = tested on: Pseudomonas aeruginosa; experiment: Induction of biofilm degradation of Pseudomonas aeruginosa clinical isolate 59 at sub MIC concentration incubated for 1 hr by crystal violet staining analysis; assay type: functional; how it was run: as §2
# [25] = tested on: Pseudomonas aeruginosa; experiment: Induction of biofilm degradation of Pseudomonas aeruginosa clinical isolate 71 at sub MIC concentration incubated for 1 hr by crystal violet staining analysis; assay type: functional; how it was run: as §2
# [26] = tested on: Pseudomonas aeruginosa; experiment: Induction of biofilm degradation of Pseudomonas aeruginosa clinical isolate 72 at sub MIC concentration incubated for 1 hr by crystal violet staining analysis; assay type: functional; how it was run: as §2
# [27] = tested on: Pseudomonas aeruginosa; experiment: Induction of biofilm degradation of Pseudomonas aeruginosa clinical isolate 99 at sub MIC concentration incubated for 1 hr by crystal violet staining analysis; assay type: functional; how it was run: as §2
# [28] = tested on: Pseudomonas aeruginosa; experiment: Induction of biofilm degradation of Pseudomonas aeruginosa clinical isolate 238 at sub MIC concentration incubated for 1 hr by crystal violet staining analysis; assay type: functional; how it was run: as §2
# [29] = tested on: Pseudomonas aeruginosa; experiment: Induction of biofilm degradation of Pseudomonas aeruginosa clinical isolate 629 at sub MIC concentration incubated for 1 hr by crystal violet staining analysis; assay type: functional; how it was run: as §2
# [30] = tested on: Pseudomonas aeruginosa; experiment: Induction of biofilm degradation of Pseudomonas aeruginosa clinical isolate PAO1 at sub MIC concentration incubated for 1 hr by crystal violet staining analysis; assay type: functional; how it was run: as §2
# [31] = tested on: Pseudomonas aeruginosa; experiment: Induction of biofilm degradation of Pseudomonas aeruginosa clinical isolate 59 at 50 uM incubated for 1 hr by crystal violet staining analysis
smiles,measurement,setting,value
CC(C)C[C@H](NC(=O)[C@H](CC(C)C)NC(=O)[C@H](CCCCN)NC(=O)[C@H](CC(C)C)NC(=O)[C@H](CC(C)C)NC(=O)[C@H](CCCCN)NC(=O)[C@H](CCCCN)NC(=O)[C@H](CC(C)C)NC(=O)[C@H](CC(C)C)NC(=O)[C@H](CCCCN)NC(=O)[C@H](CCCCN)NC(=O)[C@H](CC(C)C)NC(=O)[C@H](CC(C)C)NC(=O)[C@H](CCCCN)NC(=O)[C@@H](N)CC(C)C)C(N)=O,inhibition,[1],Active
same,inhibition,[2],Active
same,inhibition,[3],Active
same,inhibition,[4],Active
same,inhibition,[5],Active
same,inhibition,[6],Active
same,inhibition,[7],Active
same,inhibition,[8],Active
same,inhibition,[9],Active
same,inhibition,[10],Active
same,Activity,[11],Active
same,Activity,[12],Active
same,Activity,[13],Active
same,Activity,[14],Active
same,Activity,[15],Active
same,Activity,[16],Active
same,Activity,[17],>97.91%
same,Activity,[18],Active
same,Activity,[19],Active
CC(C)C[C@H](NC(=O)[C@H](CC(C)C)NC(=O)[C@H](CC(C)C)NC(=O)[C@H](CC(C)C)NC(=O)[C@H](CC(C)C)NC(=O)[C@H](CC(C)C)NC(=O)[C@H](CC(C)C)NC(=O)[C@H](CC(C)C)NC(=O)[C@H](CC(C)C)NC(=O)[C@H](CCCCN)NC(=O)[C@H](CCCCN)NC(=O)[C@@H](N)CCCCN)C(=O)N[C@@H](CCCCN)C(=O)N[C@@H](CCCCN)C(=O)N[C@@H](CCCCN)C(N)=O,Activity,[20],Active
same,Activity,[21],Active
same,Activity,[22],Active
same,Activity,[23],Active
same,Activity,[24],Active
same,Activity,[25],Active
same,Activity,[26],Active
same,Activity,[27],Active
same,Activity,[28],Active
same,Activity,[29],Active
same,Activity,[30],Active
same,Activity,[31],40%
